Measurements: paper PMC11134322 (RSC Advances, 2024)

Legend:
Assay type in all cases: cell-based
[1] = test system: LPS-induced NO release in RAW264.7 cells; assay: Inhibition of LPS-induced NO release, Griess reagent test; settings: Mus musculus, RAW264.7, 24 h, read-out: IC50 NO
Procedure, shortened: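 Log-phase RAW264.7 cells were seeded at 4 × 10^5 cells per mL in 96-well plates and grown 24 h. They were pretreated with test compound or indomethacin for 30 min, then stimulated with LPS (0.5 mg L−1) for 24 h more. NO in the supernatant was measured by Griess method and quantified against an NaNO2 standard curve. IC50 came from dose–response experiments.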

[2] = test system: LPS-induced IL-6 release in RAW264.7 cells; assay: Inhibition of LPS-induced IL-6 production, ELISA; settings: Mus musculus, RAW264.7, 24 h, read-out: IC50 IL-6
Procedure, shortened: (§1)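 Log-phase RAW264.7 cells, 4 × 10^5 cells per mL, were grown 24 h before dosing. They received test compound or indomethacin for 30 min, then LPS (0.5 mg L−1) for a further 24 h. IL-6 or TNF-α in the culture medium was measured by commercial ELISA, reading absorbance at 450 nm against a standard curve. IC50 came from dose–response experiments.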

[3] = test system: LPS-induced TNF-α release in RAW264.7 cells; assay: Inhibition of LPS-induced TNF-α production, ELISA; settings: Mus musculus, RAW264.7, 24 h, read-out: IC50 TNF-α
Procedure, shortened: as §1

[4] = test system: RAW264.7 cells; assay: Cytotoxicity, CCK-8 assay; settings: RAW264.7 cells, 24, 48 and 72 h; DEX 27.964 μM, 13b 12.326 μM, 13d 23.684 μM

- IC50 [1]: 21.2 ± 0.517 µM
- IC50 [2]: 247 ± 73 nM
- IC50 [3]: 27.8 ± 0.643 µM
Compound: C[C@@H]1C[C@H]2[C@@H]3CCC4=CC(=O)C=C[C@]4(C)[C@@]3(F)[C@@H](O)C[C@]2(C)[C@@]1(O)C(=O)CO [DEX, dexamethasone]
- cytotoxicity: cell activity / proliferation versus control (in words) [4]: no discernible change in cell activity
